Results: ChEMBL document CHEMBL1122766, “Synthesis and antitumor evaluation of some nitrosourea and nitrogen mustard amino acid derivatives” (J Med Chem, 1984)

How the values were obtained:
[1] = Therapeutic index in L1210 (murine leukemia) inoculated mice.; settings: mouse; read-out: TI
[2] = Median lethal dose in L1210 (murine luekemia) inoculated mice.; assay type: toxicity, organism-based; settings: mouse, in vivo
Summary of the method: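 Adult F1 (DBA/2 × C57Bl/6) mice inoculated ip with 10^5 L1210 cells on day 0; 8–10 mice per dose; compound in olive oil (2–150 mg/kg) on day 1, repeated days 5 and 9 only in mice without toxicity signs. Daily mortality, autopsy to separate leukemic from toxic deaths; acute LD50 determined graphically (98% confidence limits).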

[3] = species on record: Mus musculus; assay: Optimum dose for antitumor activity against leukemia L1210 in mice; assay type: functional
Summary of the method: (§1)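 Adult F1 (DBA/2 × C57Bl/6) mice inoculated ip with 10^5 L1210 cells on day 0, 8–10 mice per dose. Compound in olive oil (2–150 mg/kg) given day 1, repeated days 5 and 9 only in mice without toxicity. Daily mortality with autopsy. T/C × 100 from median survival; active if >125 and significant by Wilcoxon W test. Acute LD50 determined graphically.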

[4] = species on record: Mus musculus; assay: Dose range for antitumor activity against leukemia L1210 in mice.; assay type: functional; summary of the method: as §1
[5] = species on record: Mus musculus; assay: The oncostatic index (T=median survival time in the treated group of mice, C=median survival time in the control group X 100) was calculated; assay type: functional
Summary of the method: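 Mice (adult F1 DBA/2 × C57Bl/6) given 10^5 L1210 cells ip on day 0; 8–10 per dose group; olive-oil doses 2–150 mg/kg on day 1, repeated days 5 and 9 in non-toxic mice. T/C × 100 from median survival times, treated vs control. Active if >125 and significant by Wilcoxon W test; ∞ means >50% of group cured.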

SMILES	selectivity ratio [1]	LD50 [2] [mg/kg]	OD [3] [mg/kg]	Dose [4] [mg/kg]	T/C [5] [%]
CN(CC(=O)NCCCl)C(=O)N(CCCl)N=O	2	400	200	280	–
CC1(C)O[C@@H]2[C@H](O1)[C@@H](COC(=O)c1ccc([N+](=O)[O-])cc1)O[C@H]2NC(=O)N(CCCl)N=O	4.5	90	20	30	–
O=NN(CCCl)C(=O)NCC(=O)NCCCl	2	25	12	20	–
O=NN(CCCl)C(=O)NCCCC(=O)NCCCl	3.6	–	35	50	–
NC(=O)CC(NC(=O)N(CCCl)N=O)C(=O)NCCCl (stereo unspecified)	1.75	35	20	30	–
CC(NC(=O)N(CCCl)N=O)C(=O)NCCCl (stereo unspecified)	1.75	35	20	30	–
O=NN(CCCl)CCSSCCN(CCCl)N=O	2.5	75	30	50	–
O=NN(CCCl)C(=O)N1CCCC1C(=O)NCCCl (stereo unspecified)	–	80	–	35	194
CSCCC(NC(=O)N(CCCl)N=O)C(=O)NCCCl (stereo unspecified)	1.6	32	20	30	–
O=NN(CCCl)C(=O)NC(Cc1ccccc1)C(=O)NCCCl (stereo unspecified)	1.6	80	50	60	–
O=NN(CCCl)C(=O)NC(Cc1c[nH]c2ccccc12)C(=O)NCCCl (stereo unspecified)	2.4	65	27	35	–
CC(O)C(NC(=O)N(CCCl)N=O)C(=O)NCCCl (stereo unspecified)	1.6	25	15	20	–
O=NN(CCCl)C(=O)NCCC(=O)NCCCl	2.9	–	35	50	–
CCC(C)C(NC(=O)N(CCCl)N=O)C(=O)NCCCl (stereo unspecified)	2.6	130	50	75	–
O=NN(CCCl)C(=O)N[C@H]1C(O)O[C@H](CO)[C@@H](O)[C@@H]1O (stereo partly specified) [CHLOROZOTOCIN]	2.5	35	15	25	–
O=NN(CCCl)C(=O)NC(Cc1ccc(O)cc1)C(=O)NCCCl (stereo unspecified)	–	40	–	25	211
CC(C)CC(NC(=O)N(CCCl)N=O)C(=O)NCCCl (stereo unspecified)	1.8	64	35	50	–
O=NN(CCCl)C(=O)NC1CCCCC1 [LOMUSTINE]	–	30	–	10	–
